Laboratory results as given in ChEMBL document CHEMBL1147384, “Cytotoxic diterpenoids from the brown alga Dilophus ligulatus” (1993).
Converted amounts (≈) assume the structure as drawn.

Legend:
Format in all cases: functional
Settings in all cases: read-out: ED50 (the source's name)
[1] = Cytotoxicity against human NSCLC-N6 cells
Procedure, shortened: (§1)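 Run under the lab's standard cytotoxicity protocols with mercaptopurine as the positive standard. Activity is given as ED50 in μg/ml. Cells were human nasopharynx carcinoma KB, human lung carcinoma NSCLC-N6, murine leukemia P-388, and P-388/DOX, a P-388 line expressing the multidrug-resistance (mdr) gene.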

P388 [2] = experiment: Cytotoxicity against mouse doxorubicin-resistant P388 cells; procedure, shortened: as §1
KB = experiment: Cytotoxicity against human KB cells; procedure, shortened: as §1
P388 [3] = experiment: Cytotoxicity against mouse P388 cells; procedure, shortened: as §1

In the case of `CC(=O)OC[C@H]1/C(C=O)=C\C/C=C(\C)C[C@H](O)[C@@H]1[C@@H](C)CCC=C(C)C` [HYDROXYACETYLDICTYOLAL], the EC50 [1] is reported as 10 µg/mL (≈ 27.6 µM), the EC50 (P388 [2]) is reported as 9.3 µg/mL (≈ 25.7 µM) and the EC50 (KB) is reported as 2.1 µg/mL (≈ 5.79 µM). The EC50 (P388 [3]) was 3.9 µg/mL (≈ 10.8 µM).
`CC(=O)O[C@H]1C[C@H](C)[C@H]2C[C@H]2C2=C(COC2=O)[C@H]1[C@H](C)CCC=C(C)C` [ACETOXYCRENULIDE] showed an EC50 [1] of over 10 µg/mL, an EC50 (P388 [2]) of over 10 µg/mL and an EC50 (KB) of over 10 µg/mL. The EC50 (P388 [3]) was over 10 µg/mL.
In the case of `CC(=O)O/C=C1/CC/C=C(\C)C[C@@H]2OC(=O)[C@H]1[C@H]2[C@@H](C)CCC=C(C)C` [DILOPHOLIDE], the EC50 [1] is reported as 3.3 µg/mL (≈ 9.15 µM), the EC50 (P388 [2]) is reported as 12 µg/mL (≈ 33.3 µM) and the EC50 (KB) is reported as 1.5 µg/mL (≈ 4.16 µM). The EC50 (P388 [3]) was 0.5 µg/mL (≈ 1.39 µM).
Work on `Sc1ncnc2nc[nH]c12` [MERCAPTOPURINE ANHYDROUS] yielded an EC50 [1] of 0.76 µg/mL (≈ 4.99 µM), an EC50 (P388 [2]) of 0.25 µg/mL (≈ 1.64 µM) and an EC50 (KB) of 0.54 µg/mL (≈ 3.55 µM). For the same compound, the EC50 (P388 [3]) was 0.7 µg/mL (≈ 4.6 µM).
In the case of `CC(=O)O[C@H]1C(=O)C2C1CC/C=C(\C)CC[C@@H]2[C@H](C)CCC=C(C)C` (some centres undefined) [ISOACETYLCORIACENONE], the EC50 [1] is reported as 6.82 µg/mL (≈ 19.7 µM), the EC50 (P388 [2]) is reported as over 10 µg/mL and the EC50 (KB) is reported as over 10 µg/mL. It also gave an EC50 (P388 [3]) of 6 µg/mL (≈ 17.3 µM).
Work on `CC(=O)O[C@@H]1C(=O)C2C1CC/C=C(\C)CC[C@@H]2[C@H](C)CCC=C(C)C` (some centres undefined) [ACETYLCORIACENONE] yielded an EC50 [1] of 5.4 µg/mL (≈ 15.6 µM), an EC50 (P388 [2]) of over 10 µg/mL and an EC50 (KB) of over 10 µg/mL. The EC50 (P388 [3]) was 4.4 µg/mL (≈ 12.7 µM).
